Paper PMC9073044 (Saudi Journal of Biological Sciences, 2021)
Structures can show the parent of a compound that is named as a salt.

Experiments:
[1] = Caco-2 cells monolayer transport study; assay type: in vitro ADME; conditions: human
Outline: (§1)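 Caco-2 cells seeded at 1 × 10^5/cm2 on 0.33 cm2 transwell inserts and grown 21 days in DMEM with 20% FBS; TEER >300 Ω•cm2. Monolayers were preincubated 30 min in 37 ℃ HBSS with 10 mM HEPES. Test compound at 12, 120 and 1200 μg/mL was run bidirectionally, ± GF120918, for 2 h. […] Lucifer yellow (20 μg/mL, AP→BL, fluorescence) checked tight junctions.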

rats intestine = experiment: In-situ single-pass intestinal perfusion; assay type: in vivo, SD rats
Caco-2 cells monolayer = Caco-2 cells monolayer transport study; assay type: in vitro ADME
Outline: as §1

[2] = Cytotoxicity by MTT assay; assay type: cell-based; conditions: human, Caco-2 cells
Outline: (§2)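 MTT assay: Caco-2 cells seeded at 5 × 10^3 per well in 96-well plates and incubated 24 h. Medium was replaced with test compound (12, 120 or 1200 μg/mL) for 24 h. MTT was then added for 4 h, the supernatant removed, formazan dissolved in DMSO, and absorbance read at 630 nm.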

Caco-2 cells = experiment: Cytotoxicity by MTT assay; assay type: cell-based; conditions: lamivudine 12, 120 and 1200 μg/mL, 24 h
Outline: as §2

[3] = ref Du et al., 2019, Yuen et al., 1995; cited from earlier work
human DNA polymerase = conditions: ref Reis et al., 2013; cited from earlier work
[4] = Caco-2, with GF120918 (elacridar), 10 μM

`Nc1nc2c(ncn2COCCO)c(=O)[nH]1` [Acyclovir] gave a Papp A→B at 2 h ([1]; Caco-2) of 0.081 ± 0.011 ×10⁻⁶ cm/s.
`C[C@H]1O[C@@H](O[C@H]2[C@@H](O)C[C@H](O[C@H]3[C@@H](O)C[C@H](O[C@H]4CC[C@@]5(C)[C@H](CC[C@@H]6[C@@H]5C[C@@H](O)[C@]5(C)[C@@H](C7=CC(=O)OC7)CC[C@]65O)C4)O[C@@H]3C)O[C@@H]2C)C[C@H](O)[C@@H]1O` [Digoxin] showed a Papp A→B at 2 h ([1]; Caco-2) of 0.09 ± 0.005 ×10⁻⁶ cm/s, a Papp B→A at 2 h, 30 μg/mL ([1]; Caco-2) of 11.9 ± 0.312 ×10⁻⁶ cm/s and an efflux ratio at 2 h, 30 μg/mL ([1]; Caco-2) of 133. For the same compound, the Papp A→B at 2 h, 30 μg/mL [1, 4] was 3.59 ± 0.128 ×10⁻⁶ cm/s, the Papp B→A at 2 h, 30 μg/mL [1, 4] was 5.15 ± 0.058 ×10⁻⁶ cm/s and the efflux ratio at 2 h, 30 μg/mL [1, 4] was 1.43.
For `Nc1ccn([C@@H]2CS[C@H](CO)O2)c(=O)n1` [Lamivudine], the “permeability in BCS” value (rats intestine; from Peff in SPIP) was “moderate permeability”, the Papp A→B at 2 h, 12 μg/mL ([1]; Caco-2) was 0.296 ± 0.005 ×10⁻⁶ cm/s and the Papp A→B at 2 h, 120 μg/mL ([1]; Caco-2) was 0.297 ± 0.015 ×10⁻⁶ cm/s. It also gave a Papp A→B at 2 h, 1200 μg/mL ([1]; Caco-2) of 0.285 ± 0.011 ×10⁻⁶ cm/s, a Papp B→A at 2 h, 12 μg/mL ([1]; Caco-2) of 0.788 ± 0.044 ×10⁻⁶ cm/s and a Papp B→A at 2 h, 120 μg/mL ([1]; Caco-2) of 0.77 ± 0.027 ×10⁻⁶ cm/s. It also gave a Papp B→A at 2 h, 1200 μg/mL ([1]; Caco-2) of 0.737 ± 0.009 ×10⁻⁶ cm/s, a Papp A→B at 2 h, 12 μg/mL [1, 4] of 0.307 ± 0.008 ×10⁻⁶ cm/s and a Papp A→B at 2 h, 120 μg/mL [1, 4] of 0.322 ± 0.007 ×10⁻⁶ cm/s. It also gave a Papp A→B at 2 h, 1200 μg/mL [1, 4] of 0.293 ± 0.004 ×10⁻⁶ cm/s, a Papp B→A at 2 h, 12 μg/mL [1, 4] of 0.548 ± 0.011 ×10⁻⁶ cm/s and a Papp B→A at 2 h, 120 μg/mL [1, 4] of 0.519 ± 0.008 ×10⁻⁶ cm/s. The Papp B→A at 2 h, 1200 μg/mL [1, 4] was 0.531 ± 0.012 ×10⁻⁶ cm/s, the “permeability in BCS” value (Caco-2 cells monolayer; from Papp on Caco-2 cells monolayer, between high- and low-permeability controls) was “moderate-permeability” and the viability at 24 h, 1200 μg/mL [2] was > 80%. For the same compound, the “growth ability of Caco-2 cells” value (Caco-2 cells) was “did not significantly affect”, the bioavailability [3] was “exceed 80%” and the “affinity in human DNA polymerase” value (human DNA polymerase) was “low affinity”.
With `COCCc1ccc(OCC(O)CNC(C)C)cc1` (stereo not shown) [Metoprolol tartrate] the Peff (rats intestine; control drugs, perfusion concentration 120 μg/mL, mean ± SD, n = 6) was 6.13 ± 2.49 ×10^-5 cm/s and the Papp A→B at 2 h ([1]; Caco-2) was 16 ± 0.652 ×10⁻⁶ cm/s.
For Lucifer yellow, the “%lucifer yellow” value (Caco-2 cells monolayer; lucifer yellow 20 μg/mL, AP-BL, without GF120918, 2 h) was 0.81 ± 0.03%.
